According to ChEMBL document CHEMBL5058577, “EUbOPEN Chemogenomics Library 2 (Multiplex)” (2022):

Test system: Fibroblast
Assay: Multiplex assay against human fibroblast
Assay type: toxicity, cell-based
Method in brief: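 Live cells were stained at seeding with Hoechst33342, BioTracker Green Microtubule Cytoskeleton Dye, MitoTracker Red and Annexin V Alexa Fluor 680. Following compound addition, they were imaged on a CQ1 microscope at 37°C and 5% CO2 and gated by CellPathfinder machine learning into Hoechst high-intensity objects or normal cells, with normal cells split into healthy, pyknosed or fragmented nuclei and pyknosed cells into mitotic or apoptotic. Tubulin, mitochondrial-mass and membrane-permeability phenotypes are per cents of healthy-nucleus cells.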

[1] = 12 h, 1 µM, compound concentration 1 uM, replicate 1
[2] = 12 h, 1 µM, compound concentration 1 uM, replicate 2
[3] = 12 h, 10 µM, compound concentration 10 uM, replicate 1
[4] = 12 h, 10 µM, compound concentration 10 uM, replicate 2
[5] = 24 h, 1 µM, compound concentration 1 uM, replicate 1
[6] = 24 h, 1 µM, compound concentration 1 uM, replicate 2
[7] = 24 h, 10 µM, compound concentration 10 uM, replicate 1
[8] = 24 h, 10 µM, compound concentration 10 uM, replicate 2
[9] = 48 h, 1 µM, compound concentration 1 uM, replicate 1
[10] = 48 h, 1 µM, compound concentration 1 uM, replicate 2
[11] = 48 h, 10 µM, compound concentration 10 uM, replicate 1
[12] = 48 h, 10 µM, compound concentration 10 uM, replicate 2

O=C(NCCNCC(O)COc1ccc(O)cc1)N1CCOCC1.O=C(NCCNCC(O)COc1ccc(O)cc1)N1CCOCC1.O=C(O)/C=C/C(=O)O (centres undefined) [XAMOTEROL FUMARATE]
Population Apoptotic (%) [1]: 63%
Population Fragmented Nuclei (%) [1]: 15%
Population Healthy Nuclei (%) [1]: 67%
Population Hoechst High Intensity Objects (%) [1]: 2%
Population Membrane Permeable-Phenotype (%) [1]: 1%
Population Mitochondria Different-Phenotype (%) [1]: 4%
Population Mitotic Cells (%) [1]: 36%
Population Normal (%) [1]: 97%
Population Pyknosed Nuclei (%) [1]: 17%
Population Tubulin-Different-Phenotype (%) [1]: 24%
Total Cell Count [1]: 114
Population Apoptotic (%) [2]: 43%
Population Fragmented Nuclei (%) [2]: 23%
Population Healthy Nuclei (%) [2]: 53%
Population Hoechst High Intensity Objects (%) [2]: 4%
Population Membrane Permeable-Phenotype (%) [2]: 16%
Population Mitochondria Different-Phenotype (%) [2]: 7%
Population Mitotic Cells (%) [2]: 56%
Population Normal (%) [2]: 95%
Population Pyknosed Nuclei (%) [2]: 23%
Population Tubulin-Different-Phenotype (%) [2]: 55%
Total Cell Count [2]: 167
Population Apoptotic (%) [3]: 30%
Population Fragmented Nuclei (%) [3]: 21%
Population Healthy Nuclei (%) [3]: 64%
Population Hoechst High Intensity Objects (%) [3]: 4%
Population Membrane Permeable-Phenotype (%) [3]: 2%
Population Mitochondria Different-Phenotype (%) [3]: 5%
Population Mitotic Cells (%) [3]: 70%
Population Normal (%) [3]: 95%
Population Pyknosed Nuclei (%) [3]: 14%
Population Tubulin-Different-Phenotype (%) [3]: 32%
Total Cell Count [3]: 143
Population Apoptotic (%) [4]: 17%
Population Fragmented Nuclei (%) [4]: 30%
Population Healthy Nuclei (%) [4]: 49%
Population Hoechst High Intensity Objects (%) [4]: 5%
Population Membrane Permeable-Phenotype (%) [4]: 4%
Population Mitochondria Different-Phenotype (%) [4]: 11%
Population Mitotic Cells (%) [4]: 82%
Population Normal (%) [4]: 94%
Population Pyknosed Nuclei (%) [4]: 20%
Population Tubulin-Different-Phenotype (%) [4]: 43%
Total Cell Count [4]: 154
Population Apoptotic (%) [5]: 68%
Population Fragmented Nuclei (%) [5]: 20%
Population Healthy Nuclei (%) [5]: 63%
Population Hoechst High Intensity Objects (%) [5]: 1%
Population Membrane Permeable-Phenotype (%) [5]: 2%
Population Mitochondria Different-Phenotype (%) [5]: 2%
Population Mitotic Cells (%) [5]: 31%
Population Normal (%) [5]: 98%
Population Pyknosed Nuclei (%) [5]: 15%
Population Tubulin-Different-Phenotype (%) [5]: 25%
Total Cell Count [5]: 121
Population Apoptotic (%) [6]: 50%
Population Fragmented Nuclei (%) [6]: 28%
Population Healthy Nuclei (%) [6]: 52%
Population Hoechst High Intensity Objects (%) [6]: 2%
Population Membrane Permeable-Phenotype (%) [6]: 18%
Population Mitochondria Different-Phenotype (%) [6]: 6%
Population Mitotic Cells (%) [6]: 50%
Population Normal (%) [6]: 97%
Population Pyknosed Nuclei (%) [6]: 19%
Population Tubulin-Different-Phenotype (%) [6]: 63%
Total Cell Count [6]: 149
Population Apoptotic (%) [7]: 62%
Population Fragmented Nuclei (%) [7]: 20%
Population Healthy Nuclei (%) [7]: 67%
Population Hoechst High Intensity Objects (%) [7]: 1%
Population Membrane Permeable-Phenotype (%) [7]: 0%
Population Mitochondria Different-Phenotype (%) [7]: 0%
Population Mitotic Cells (%) [7]: 37%
Population Normal (%) [7]: 98%
Population Pyknosed Nuclei (%) [7]: 12%
Population Tubulin-Different-Phenotype (%) [7]: 31%
Total Cell Count [7]: 135
Population Apoptotic (%) [8]: 42%
Population Fragmented Nuclei (%) [8]: 34%
Population Healthy Nuclei (%) [8]: 54%
Population Membrane Permeable-Phenotype (%) [8]: 5%
Population Mitochondria Different-Phenotype (%) [8]: 8%
Population Mitotic Cells (%) [8]: 57%
Population Pyknosed Nuclei (%) [8]: 11%
Population Tubulin-Different-Phenotype (%) [8]: 41%
Total Cell Count [8]: 172
Population Apoptotic (%) [9]: 65%
Population Fragmented Nuclei (%) [9]: 27%
Population Healthy Nuclei (%) [9]: 57%
Population Hoechst High Intensity Objects (%) [9]: 1%
Population Membrane Permeable-Phenotype (%) [9]: 1%
Population Mitochondria Different-Phenotype (%) [9]: 2%
Population Mitotic Cells (%) [9]: 35%
Population Normal (%) [9]: 98%
Population Pyknosed Nuclei (%) [9]: 15%
Population Tubulin-Different-Phenotype (%) [9]: 21%
Total Cell Count [9]: 131
Population Apoptotic (%) [10]: 40%
Population Fragmented Nuclei (%) [10]: 42%
Population Healthy Nuclei (%) [10]: 46%
Population Hoechst High Intensity Objects (%) [10]: 2%
Population Membrane Permeable-Phenotype (%) [10]: 7%
Population Mitochondria Different-Phenotype (%) [10]: 4%
Population Mitotic Cells (%) [10]: 60%
Population Normal (%) [10]: 97%
Population Pyknosed Nuclei (%) [10]: 10%
Population Tubulin-Different-Phenotype (%) [10]: 65%
Total Cell Count [10]: 140
Population Apoptotic (%) [11]: 56%
Population Fragmented Nuclei (%) [11]: 25%
Population Healthy Nuclei (%) [11]: 62%
Population Hoechst High Intensity Objects (%) [11]: 4%
Population Membrane Permeable-Phenotype (%) [11]: 1%
Population Mitochondria Different-Phenotype (%) [11]: 3%
Population Mitotic Cells (%) [11]: 43%
Population Normal (%) [11]: 95%
Population Pyknosed Nuclei (%) [11]: 11%
Population Tubulin-Different-Phenotype (%) [11]: 33%
Total Cell Count [11]: 144
Population Apoptotic (%) [12]: 52%
Population Fragmented Nuclei (%) [12]: 33%
Population Healthy Nuclei (%) [12]: 54%
Population Hoechst High Intensity Objects (%) [12]: 3%
Population Membrane Permeable-Phenotype (%) [12]: 6%
Population Mitochondria Different-Phenotype (%) [12]: 4%
Population Mitotic Cells (%) [12]: 47%
Population Normal (%) [12]: 96%
Population Tubulin-Different-Phenotype (%) [12]: 48%
Total Cell Count [12]: 157
